Data taken from paper PMC3502708 (Journal of molecular biology, 2012).
Blank lines part the entries; values can stand above or below the compound they belong to.

Legend:
MORF PHD1/2 fingers [1] = molecular target: T1, MORF PHD1/2 fingers (Homo sapiens, UniProt Q8WYB5); assay: NMR titration; format: binding; conditions: for Chemical shift changes / binding of MORF PHD1/2 by NMR (in words): 0.1 mM 15N-labeled PHD1/2, 298K
T1 sequence (Q8WYB5 211-329): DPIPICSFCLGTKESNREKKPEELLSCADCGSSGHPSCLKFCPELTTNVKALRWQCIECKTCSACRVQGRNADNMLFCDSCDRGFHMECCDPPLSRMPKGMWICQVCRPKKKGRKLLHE

[2] = system: endogenous H3K14ac / histone H3 in HEK293 cells; format: cell-based; conditions: TSA 3 μM, 6 h prior to harvesting, Flag-N-MORF IP
Method in brief: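 HEK293 cells were seeded at 300,000 per 6 cm dish and lipofection-transfected with Flag-tagged MORF N-terminal constructs (aa 1–352, or aa 1–215 lacking PHD1/2). After about 48 h, cells were lysed in buffer with 150 mM KCl and immunoprecipitated on anti-Flag M2 agarose. Beads were washed extensively and eluted in 50 mM phosphoric acid. Blots were probed with anti-Flag, anti-H3K14ac and anti-H3. Where indicated, TSA (3 μM) was added to the medium 6 h before harvest.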

[3] = molecular target: double PHD fingers of DPF3; conditions: read-out: Kd, double PHD fingers of DPF3; ref [31]; cited from earlier work
ING5 PHD finger = conditions: ref [13]; cited from earlier work
MORF PHD1/2 fingers [4] = molecular target: T1, MORF PHD1/2 fingers; assay: Tryptophan fluorescence binding, MORF PHD1/2; conditions: 25 °C, H3un vs acetylated peptides
MOZ PHD1/2 fingers = MOZ PHD1/2 fingers (Homo sapiens, UniProt Q92794); assay: Tryptophan fluorescence binding, MOZ PHD1/2; conditions: as seen in NMR and fluorescence assays
MOZ PHD1/2 fingers, sequence (Q92794 207-318): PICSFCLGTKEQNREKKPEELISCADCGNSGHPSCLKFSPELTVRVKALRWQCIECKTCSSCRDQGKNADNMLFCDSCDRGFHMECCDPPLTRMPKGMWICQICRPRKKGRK

Compound: C[C@H](N)C(=O)N[C@@H](CCCNC(=N)N)C(=O)N[C@H](C(=O)N[C@@H](CCCC[N+](C)(C)C)C(=O)N[C@@H](CCC(N)=O)C(=O)N[C@H](C(=O)N[C@@H](C)C(=O)N[C@@H](CCCNC(=N)N)C(=O)N[C@@H](CCCCN)C(=O)N[C@@H](CO)C(=O)N[C@H](C(=O)NCC(=O)O)[C@@H](C)O)[C@@H](C)O)[C@@H](C)O [H3K4me3]
Chemical shift changes / binding of MORF PHD1/2 by NMR (in words) (MORF PHD1/2 fingers [1]; 1H,15N HSQC titration): small changes in the NMR spectra of PHD1/2
Affinity of MORF PHD1/2 relative to H3un or H3K9ac (MORF PHD1/2 fingers [1]; NMR titration, 298K): three orders of magnitude lower than affinity of this protein toward H3un or H3K9ac

Compound: CC(=O)NCCCC[C@H](N)C(=O)O [acetylated lysine amino acid, reference compound]
Chemical shift changes / binding of MORF PHD1/2 by NMR (in words) (MORF PHD1/2 fingers [1]; 1H,15N HSQC titration): lack of any significant resonance perturbations

Compound: CC(/C=C/C(=O)NO)=C\[C@@H](C)C(=O)c1ccc(N(C)C)cc1 [trichostatin A (TSA), trichostatin A, reference compound]
Effect on association of N-MORF with histone H3 [2]: enhanced the association of N-MORF with histone H3

Chemical shift changes of MORF PHD1/2 with 5-fold excess of peptide (in words) (MORF PHD1/2 fingers [1]; 1H,15N HSQC, 298K, 5-fold excess of H3 (3–10)): no changes in the NMR spectra of PHD1/2
Compound: H3 (3–10): peptide comprising amino acids Thr3-Ser10 but missing Ala1 and Arg2 (TKQTARKS)

Chemical shift changes / binding of MORF PHD1/2 by NMR (in words) (MORF PHD1/2 fingers [1]; 1H,15N HSQC titration): induced similar resonance perturbations
Compound: H3 peptide (amino acids 1–20): longer unmodified H3 peptide (amino acids 1–20)

Binding of MORF PHD1/2 by NMR, short peptide (in words) (MORF PHD1/2 fingers [1]; 1H,15N HSQC titration, 298K, short peptide, amino acids 1–12): Substantial chemical shift changes
Affinity of MORF PHD1/2 relative to H3K9ac and H3K14ac (MORF PHD1/2 fingers [4]): two to three fold weaker
Affinity of MOZ PHD1/2 relative to H3K14ac and H3K9ac (MOZ PHD1/2 fingers): two to three fold weaker
Compound: H3un: peptide corresponding to amino acids 1–12 of unmodified histone H3 (NMR); length for fluorescence not printed
Kd [3]: 2000 nM
Binding to ING5 PHD finger (in words) (ING5 PHD finger): does not associate with H3un

Compound: H4 peptide (residues 1–23): H4 peptide (residues 1–23) [reference compound]
Chemical shift changes / binding of MORF PHD1/2 by NMR (in words) (MORF PHD1/2 fingers [1]; 1H,15N HSQC titration): unable to trigger chemical shift changes in MORF PHD1/2
